From ChEMBL document CHEMBL2146414, “Lignan derivatives from Krameria lappacea roots inhibit acute inflammation in vivo and pro-inflammatory mediators in vitro” (J Nat Prod, 2011) come the findings set out here.

Calls of active or inactive are those of the source. The calls are words filed in the database; no cut-off is given here.

The subject of test [1] is Radical scavenging activity. The test is described as follows: Antioxidant activity assessed as DPPH free radical scavenging activity after 30 mins by spectrophotometry. The test is classed as functional. To be noted: read-out: IC50.
The test system of test [2] is Mus musculus. Nature of the test: Antiinflammatory effect in CD1 mouse ear dermatitis model assessed as dermal swelling at 0.4 umol administered topically per cm'2 of ear after 9 hrs of post dermatitis induction relative to control. The test is classed as functional, organism-based. In short, it runs like this: (§1)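 Male CD-1 mice (28–32 g) anesthetized with ketamine 145 mg/kg ip; right ear (about 1 cm2) given 80 μg croton oil in 15 μL acetone with test substance co-applied in acetone; controls irritant only; left ear untreated. Ears fixed in 10% formalin, paraffin-embedded, 10 μm sections stained hematoxylin-eosin or Giemsa, examined by light microscopy at set times after induction.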

For test [3], the system named is Mus musculus. The test is described as follows: Antiinflammatory effect in CD1 mouse ear dermatitis model assessed as preservance of mast cell degranulation at 0.4 umol administered topically per cm'2 of ear measured after 6 hrs post dermatitis induction relative to control. It counts as functional, organism-based. Put shortly:
as §1

Test [4] relates to Mus musculus. The test is described as follows: Antiinflammatory activity in CD1 mouse ear dermatitis model assessed as inhibition of Croton oil-induced ear edema at 1 umol administered topically per cm'2 of ear measured after induction of dermatitis relative to untreated control. It counts as functional. In short, it runs like this: (§2)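 Male CD-1 mice (28–32 g), anesthetized with ketamine 145 mg/kg i.p.; right ear (about 1 cm2) given 80 μg croton oil in 15 μL acetone, with test substance co-applied in acetone; left ear left untreated. Controls received irritant only. 6 mm punches taken from both ears; edema = weight difference treated minus untreated; % inhibition vs controls. ID50 by graphic interpolation of log dose–effect curves; ANOVA with Dunnett's test.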

The subject of test [5] is Mus musculus. Nature of the test: Antiinflammatory activity in CD1 mouse ear dermatitis model assessed as inhibition of Croton oil-induced ear edema administered topically per cm'2 of ear measured after induction of dermatitis relative to untreated control. It counts as functional.
The test system of test [6] is Mus musculus. Nature of the test: Antiinflammatory activity in CD1 mouse ear dermatitis model assessed as inhibition of Croton oil-induced ear edema at 0.30 umol administered topically per cm'2 of ear measured after induction of dermatitis relative to untreated control. It counts as functional. Put shortly:
as §2

For test [7], the system named is Mus musculus. Nature of the test: Antiinflammatory effect in CD1 mouse ear dermatitis model assessed as reduction in cellular changes at 0.4 umol administered topically per cm'2 of ear measured after 6 hrs post dermatitis induction relative to control. The test is classed as functional, organism-based. In short, it runs like this:
as §1

In test [8] the test system is Mus musculus. Nature of the test: Antiinflammatory effect in CD1 mouse ear dermatitis model assessed as reduction in leukocyte infiltration-based myeloperoxidase at 0.4 umol administered topically per cm'2 of ear measured after 6 hrs post dermatitis induction relative to control. The test is classed as functional, organism-based. In short, it runs like this: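 CD-1 mice, croton oil 80 μg in acetone on right ear with topical test substance; ear punch (6 mm) homogenized in 0.1 M sodium acetate pH 4.2 with 0.1% HTAB, centrifuged 15000g 5 min; supernatant myeloperoxidase measured with TMB (2.83 mM) and 0.7 mM H2O2, 5 min at 25 °C, stopped with acetic acid, A620; duplicates; units = nM TMB oxidized/min.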

Test [9] concerns Mus musculus. Nature of the test: Antiinflammatory activity in CD1 mouse ear dermatitis model assessed as inhibition of Croton oil-induced ear edema at 0.10 umol administered topically per cm'2 of ear measured after induction of dermatitis relative to untreated control. The test is classed as functional. Put shortly:
as §2

The subject of test [10] is Mus musculus. The test is described as follows: Antiinflammatory effect in CD1 mouse ear dermatitis model assessed as reduction in vascular changes at 0.4 umol administered topically per cm'2 of ear measured after 6 hrs post dermatitis induction relative to control. The test is classed as functional, organism-based. In short, it runs like this: as §1
Test [11] deals with Mus musculus. Nature of the test: Antiinflammatory effect in CD1 mouse ear dermatitis model assessed as reduction in mast cell degranulation at 0.4 umol administered topically per cm'2 of ear measured after 6 hrs post dermatitis induction relative to control. It counts as functional, organism-based. In short, it runs like this: as §1
Test [12] relates to Mus musculus. The test is described as follows: Antiinflammatory activity in CD1 mouse ear dermatitis model assessed as inhibition of Croton oil-induced ear edema at 0.4 umol administered topically per cm'2 of ear measured 48 hrs after induction of dermatitis relative to untreated control.
The nature of test [13]: Inhibition of NFkappaB activity transfected in HEK293 cells pretreated for 1 hr before 6 hrs of LPS challenge by luciferase reporter gene assay. The following applies: Homo sapiens. A general note: Reporter assays use an easily measured gene product as a stand-in for the process of interest.
Test [14] has as its system Mus musculus. The test is described as follows: Antiinflammatory activity in CD1 mouse ear dermatitis model assessed as reduction in leukocyte infiltration-based myeloperoxidase activity at 0.04 umol administered topically per cm'2 of ear measured 3 to 48 hrs post dermatitis induction relative to untreated control. It counts as functional. In short, it runs like this:
(§3)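 Same croton oil ear model in CD-1 mice. The ear punch is homogenized in 0.1 M acetate pH 4.2 with 0.1% HTAB and centrifuged 15000g for 5 min. Supernatant myeloperoxidase is assayed with 2.83 mM TMB plus 0.7 mM H2O2 for 5 min at 25 °C, stopped with acetic acid, A620, duplicates.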

The subject of test [15] is Mus musculus. Nature of the test: Antiinflammatory effect in CD1 mouse ear dermatitis model assessed as reduction in cellular changes at 0.04 umol administered topically per cm'2 of ear measured after 6 hrs post dermatitis induction relative to control. The test is classed as functional, organism-based. In short, it runs like this: as §1
Test [16] concerns Mus musculus. Nature of the test: Antiinflammatory activity in CD1 mouse ear dermatitis model assessed as inhibition of Croton oil-induced ear edema at 0.04 umol administered topically per cm'2 of ear measured 6 hrs after induction of dermatitis relative to untreated control. The test is classed as functional. In short, it runs like this: as §2
Test [17] concerns Mus musculus. Nature of the test: Antiinflammatory activity in CD1 mouse ear dermatitis model assessed as inhibition of Croton oil-induced ear edema at 0.01 umol administered topically per cm'2 of ear measured after induction of dermatitis relative to untreated control. The test is classed as functional. Put shortly: as §2
Test [18] has as its system Mus musculus. Nature of the test: Antiinflammatory activity in CD1 mouse ear dermatitis model assessed as inhibition of Croton oil-induced ear edema at 0.04 umol administered topically per cm'2 of ear measured 12 hrs after induction of dermatitis relative to untreated control. It counts as functional. Put shortly: as §2
The test system of test [19] is Mus musculus. Nature of the test: Antiinflammatory effect in CD1 mouse ear dermatitis model assessed as reduction in vascular changes at 0.04 umol administered topically per cm'2 of ear measured after 6 hrs post dermatitis induction relative to control. It counts as functional, organism-based. Put shortly:
as §1

Test [20] deals with Mus musculus. The test is described as follows: Antiinflammatory activity in CD1 mouse ear dermatitis model assessed as inhibition of Croton oil-induced ear edema at 0.03 umol administered topically per cm'2 of ear measured after induction of dermatitis relative to untreated control. The test is classed as functional. In short, it runs like this:
as §2

The subject of test [21] is Mus musculus. Nature of the test: Antiinflammatory activity in CD1 mouse ear dermatitis model assessed as reduction in AUC of global leukocyte infiltration-based myeloperoxidase activity at 0.04 umol administered topically per cm'2 of ear measured 3 to 48 hrs post dermatitis induction relative to untreated control. It counts as functional. In short, it runs like this:
as §3

Test [22] deals with Mus musculus. Nature of the test: Antiinflammatory activity in CD1 mouse ear dermatitis model assessed as reduction in AUC of Croton oil-induced ear edema response at 0.04 umol administered topically per cm'2 of ear measured 48 hrs after induction of dermatitis relative to untreated control. It counts as functional. In short, it runs like this:
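Croton oil dermatitis on the right ear of anesthetized male CD-1 mice, with compound co-applied topically in acetone. Ear punch weight difference (treated minus untreated ear) measured at several times up to 48 h.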

On to `O=C1O[C@H]([C@@H](O)CO)C(O)=C1O` [ASCORBIC ACID], for which the IC50 in test [1] was 24.2 µM.

Regarding `COc1ccc2c(c1)c(CC(=O)O)c(C)n2C(=O)c1ccc(Cl)cc1` [INDOMETHACIN], the inhibition entry in the test on Mus musculus [2] and with Mus musculus [12] was “inactive” throughout. Further, the inhibition entry in the test with Mus musculus [3], in the test with Mus musculus [7], with Mus musculus [8], in the test with Mus musculus [10] and in the test with Mus musculus [11] was “Active” throughout. Further, the “inhibition (INH)” value amounted to 80% with Mus musculus [4], 51% in the test with Mus musculus [6] and 25% with Mus musculus [9]. In the test on Mus musculus [5], the ID50 came out at 0.29 umol/cm2.

For the molecule `C=C1C(=O)O[C@@H]2[C@H]3O[C@]3(C)CC/C=C(\C)CC[C@@H]12`, in [13], the IC50 was determined as 1.4 µM.

Turning to `C[C@]12CCC(=O)C=C1CC[C@@H]1[C@@H]2[C@@H](O)C[C@@]2(C)[C@H]1CC[C@]2(O)C(=O)CO` [HYDROCORTISONE], the “inhibition (INH)” value was determined as 35% in the test on Mus musculus [14]; 79% in the test with Mus musculus [16]; 29% with Mus musculus [17]; 60% with Mus musculus [18]; 55% in the test with Mus musculus [20]; 51% with Mus musculus [21]. The “inhibition (INH)” value with Mus musculus [22] is 69%; with Mus musculus [9], 77%. Moreover, the inhibition entry in the test with Mus musculus [15] and in the test on Mus musculus [19] was “Active” each time. For the same molecule, the ID50 in the test on Mus musculus [5] is 0.03 umol/cm2.

One may read the IC50 as the concentration at which inhibition is half-maximal.
